Assay results reported in ChEMBL document CHEMBL1147740, “Synthesis and biological activity of isoxazolidinyl polycyclic aromatic hydrocarbons: potential DNA intercalators” (J Med Chem, 2006).
In brackets after ≈: the same amount, converted by molar mass. *1 amine or outer side, *2 acyl side, *3 side chain or, on linkers, in order; H or OH if unused. Where a SMILES comes first, the peptide text is derived from it. Bridges are numbered along the chain shown (N, C = ends). Roman numbers before positions name the chains, in order. [ ]: non-standard residue; d: D form. Actinocin(1to9) = Cc1c2oc3c(C)ccc(C(=O)[*:2])c3nc-2c(C(=O)[*:1])c(N)c1=O; NMeV = CN[C@H](C(=O)O)C(C)C; Sar = CNCC(=O)O

Tests used:
MOLT-3 = test: Cytotoxicity against MOLT3 Leukemia cells by MTS assay; format: functional, cell-based, Homo sapiens
Summary of the method: (§1)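 MTS tetrazolium reduction assay; cells grown under optimal culture conditions for 20 h with compound at 10 to 500 µM or without it; MTS reagent then added for 1 h at 37 °C, humidified 5% CO2; absorbance read at 490 nm. Triplicate. IC50 is the concentration giving 50% reduction of absorbance.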

THP-1 = test: Cytotoxicity against THP1 Leukemia cells by MTS assay; format: functional, cell-based, Homo sapiens; settings: thp-1; summary of the method: as §1
U-937 = test: Cytotoxicity against U937 Lymphoma cells by MTS assay; format: functional, cell-based, Homo sapiens; summary of the method: as §1
Vero [1] = test: Cytotoxicity against normal vero kidney cells by MTS assay; format: functional, cell-based, Chlorocebus sabaeus; settings: vero; summary of the method: as §1
HEL = test: Antiviral activity against HEL cells; format: functional, Homo sapiens
Summary of the method: (§2)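 Cytotoxicity scored as the concentration giving a microscopically detectable alteration of normal cell morphology in HEL, HeLa or Vero cells.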

Vero [2] = test: Antiviral activity against vero cells; format: functional, Chlorocebus sabaeus; summary of the method: as §2
HeLa = test: Antiviral activity against HeLa cells; format: functional, Homo sapiens; summary of the method: as §2
Human alphaherpesvirus 1 [3] = test: Antiviral activity against herpes simplex virus 1 TK- KOS ACVr strain in HEL cells; format: functional
Summary of the method: (§3)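 Minimum inhibitory concentration (µg/mL) needed to reduce virus-induced cytopathogenicity by 50%; HSV strains in HEL cells, Punta Toro virus in Vero cells.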

Punta Toro virus = test: Antiviral activity against Punta Toro virus in vero cells; format: functional; summary of the method: as §3
Human respirovirus 3 = test: Antiviral activity against Parainfluenza-3 virus in vero cells; format: functional
Summary of the method: (§4)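 Virus infection of Vero cell cultures. The endpoint is the minimum inhibitory concentration (µg/mL) that reduces virus-induced cytopathogenicity by 50%.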

[4] = system: Mammalian orthoreovirus 1; test: Antiviral activity against Reovirus 1 in vero cells; format: functional; summary of the method: as §4
Sindbis virus = test: Antiviral activity against Sindbis virus in vero cells; format: functional; summary of the method: as §4
Coxsackievirus B4 [5] = test: Antiviral activity against Coxsackie virus B4 in vero cells; format: functional; settings: Enterovirus B; summary of the method: as §4
[6] = system: Respiratory syncytial virus; test: Antiviral activity against Respiratory syncytial virus in HeLa cells; format: functional; settings: human respiratory syncytial virus
Summary of the method: (§5)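 Virus infection of HeLa cell cultures. The endpoint is the minimum inhibitory concentration (µg/mL) that reduces virus-induced cytopathogenicity by 50%.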

Coxsackievirus B4 [7] = test: Antiviral activity against Coxsackie virus B4 in HeLa cells; format: functional; settings: Enterovirus B; summary of the method: as §5
[8] = system: Vesicular stomatitis virus; test: Antiviral activity against Vesicular stomatitis virus in HeLa cells; format: functional; summary of the method: as §5
Human alphaherpesvirus 1 [9] = test: Antiviral activity against Herpes simplex virus 1 KOS strain in HEL cells; format: functional, Human herpesvirus 1 strain KOS; settings: Human alphaherpesvirus 1, KOS; summary of the method: as §3
Human alphaherpesvirus 2 = test: Antiviral activity against Herpes simplex virus 2 G strain in HEL cells; format: functional; settings: Human alphaherpesvirus 2, G; summary of the method: as §3
Vaccinia virus = test: Antiviral activity against Vaccinia virus in HEL cells; format: functional; settings: Orthopoxvirus vaccinia
Summary of the method: (§6)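 Virus infection of HEL cell cultures. The endpoint is the minimum inhibitory concentration (µg/mL) that reduces virus-induced cytopathogenicity by 50%.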

[10] = system: Vesicular stomatitis virus; test: Antiviral activity against Vesicular stomatitis virus in HEL cells; format: functional; summary of the method: as §6
[11] = Chlorocebus sabaeus, Vero, read-out: MCC
[12] = Homo sapiens, HeLa, read-out: MCC
[13] = Punta Toro virus, read-out: MIC50
[14] = Homo sapiens, HEL, read-out: MCC
[15] = Human alphaherpesvirus 1, TK- KOS ACVr, read-out: MIC50

| Compound | MCC (Vero [2]; [11]) [µg/mL] | MCC (HeLa; [12]) [µg/mL] | MIC50 (Human respirovirus 3) [µg/mL] | MIC50 [4] [µg/mL] | MIC50 (Sindbis virus) [µg/mL] | MIC50 (Coxsackievirus B4 [5]) [µg/mL] | MIC50 (Punta Toro virus; [13]) [µg/mL] | MIC50 [6] [µg/mL] | MIC50 (Coxsackievirus B4 [7]) [µg/mL] | MIC50 [8] [µg/mL] | MCC (HEL; [14]) [µg/mL] | MIC50 (Human alphaherpesvirus 1 [9]) [µg/mL] | MIC50 (Human alphaherpesvirus 2) [µg/mL] | MIC50 (Vaccinia virus) [µg/mL] | MIC50 [10] [µg/mL] | MIC50 (Human alphaherpesvirus 1 [3]; [15]) [µg/mL] | further results |
| --- | --- | --- | --- | --- | --- | --- | --- | --- | --- | --- | --- | --- | --- | --- | --- | --- | --- |
| CN1O[C@H](CO)C[C@@H]1c1c2ccccc2cc2ccccc12 (relative stereo) | – | – | – | – | – | – | – | – | – | – | – | – | – | – | – | – | IC50 (MOLT-3; Homo sapiens, MOLT-3): > 500 µM |
| CN1O[C@H](CO)C[C@@H]1c1cc2ccccc2c2ccccc12 (relative stereo) | – | – | – | – | – | – | – | – | – | – | – | – | – | – | – | – | IC50 (THP-1): 148 µM; IC50 (MOLT-3; molt-3): 128 µM; IC50 (U-937; u-937): 154 µM; IC50 (Vero [1]): 231 µM; MCC (HEL): 400 µg/mL; MCC (Vero [2]): 80 µg/mL; MCC (HeLa): 80 µg/mL; MIC50 (Human alphaherpesvirus 1 [3]): >80 µg/mL; MIC50 (Punta Toro virus): 9.6 µg/mL (≈ 32.7 µM) |
| Nc1ncnc2c1ncn2C[C@H](O)CO [(S)-DHPA] | > 400 | > 400 | 400 (≈ 1910 µM) | 240 (≈ 1150 µM) | > 400 | > 400 | > 400 | > 400 | > 400 | > 400 | – | – | – | – | – | – | – |
| Nc1nc2c(ncn2COCCO)c(=O)[nH]1 [ACYCLOVIR] | – | – | – | – | – | – | – | – | – | – | > 400 | 0.384 (≈ 1.71 µM) | 0.384 (≈ 1.71 µM) | > 400 | > 400 | 48 (≈ 213 µM) | – |
| O=c1[nH]c(=O)n([C@H]2C[C@H](O)[C@@H](CO)O2)cc1/C=C/Br [BRIVUDINE] | > 400 | > 400 | > 400 | > 400 | > 400 | > 400 | > 400 | > 400 | > 400 | > 400 | > 400 | 0.128 (≈ 0.384 µM) | 240 (≈ 720 µM) | 48 (≈ 144 µM) | > 400 | > 400 | – |
| Cc1c2oc3c(C)ccc(C(=O)N[C@@H]4C(=O)N[C@H](C(C)C)C(=O)N5CCC[C@H]5C(=O)N(C)CC(=O)N(C)[C@@H](C(C)C)C(=O)O[C@@H]4C)c3nc-2c(C(=O)N[C@@H]2C(=O)N[C@H](C(C)C)C(=O)N3CCC[C@H]3C(=O)N(C)CC(=O)N(C)[C@@H](C(C)C)C(=O)O[C@@H]2C)c(N)c1=O [DACTINOMYCIN] (I: T[dV]P[Sar][NMeV] / II: T[dV]P[Sar][NMeV]; ester I:1-I:C, II:1-II:C; linker I:N-II:N via Actinocin(1to9)) | – | – | – | – | – | – | – | – | – | – | – | – | – | – | – | – | IC50 (MOLT-3; Homo sapiens, MOLT-3): < 1 µM; IC50 (U-937; Homo sapiens, U-937): < 1 µM |
| Nc1nc2c(ncn2COC(CO)CO)c(=O)[nH]1 [GANCICLOVIR] | – | – | – | – | – | – | – | – | – | – | > 100 | 0.096 (≈ 0.376 µM) | 0.032 (≈ 0.125 µM) | > 100 | > 100 | 0.48 (≈ 1.88 µM) | – |
| NC(=O)c1ncn([C@@H]2O[C@H](CO)[C@@H](O)[C@H]2O)n1 [RIBAVIRIN] | > 400 | > 400 | 48 (≈ 197 µM) | 16 (≈ 65.5 µM) | > 400 | > 400 | 80 (≈ 328 µM) | 9.6 (≈ 39.3 µM) | 9.6 (≈ 39.3 µM) | 16 (≈ 65.5 µM) | > 400 | 240 (≈ 983 µM) | > 400 | 80 (≈ 328 µM) | 240 (≈ 983 µM) | > 400 | – |
